The list is not random: actives were taken first. Their share in the collection is about 1.7%.
CAL PDZ FP-1: blocks peptide binding to human CAL PDZ domain; Q9HD26; purified CAL PDZ, TMR-peptide fluorescence polarization, 1 h; inhibition, % at 20 µM; 330,000 compounds, 0.02% hits; AID 504414;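 active means highest replicate inhibition of at least 40%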
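Test system: purified CerCALP PDZ construct; Compound dosing: one concentration, 20 µM compound; Also added: TMR-labelled reporter peptide T*-PRC34 bound in PDZ groove; Read-out: inhibition from polarization loss; Controls: unlabelled peptide and DMSO controls; Signal: FP readout, S and P plane fluorescence; Incubation: 1 h at RT.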
miR122 inh: miR-122 inhibition in Huh7 cells; activation (reporter increase), % at 12.5 µM; Huh7 miR-122 Renilla luciferase sensor, 48 h; neutral wells = 0, positive control = 100; 340,000 compounds, 0.3% hits;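 active means mean replicate activation score at least 90 and every replicate individually at or above 90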;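 further: higher luciferase means less miR-122 activity so hits act as miR-122 inhibitors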
ARNT TACC3 PPI: ARNT/TACC3 interaction disruption; Q9Y6A5; AlphaScreen His-ARNT PAS-B/GST-TACC3 binding, luminescence; TACC3 fragment carries E629A point mutation; inhibition, % at 9.99 µM; 390,000 compounds, 0.66% hits; AID 623870;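 active means mean inhibition of replicates at least 50% and at least half of replicates each reaching 50%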
CAL PDZ FP-2: CAL PDZ (human) peptide binding inhibition. Q9HD26. purified CAL PDZ, TMR-peptide fluorescence polarization, 1 h. inhibition, % at 24.9 µM. 300,000 compounds, 0.92% hits;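 active means mean inhibition of at least 30% with at least half of replicates also reaching 30%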
PGC1a acetyl inh: lowers PGC1a acetylation signal in U2OS cells; AlphaScreen anti-acetyl-lysine; with virally co-expressed GCN5 acetyltransferase; inhibition, % at 15.6 µM; 350,000 compounds, 0.17% hits; AID 651687;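 active means every replicate shows inhibition of at least 40%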
F508del corr: CFTR F508del correction in bronchial cells; CFBE cells, YFP halide quenching; stimulated with forskolin plus potentiator P3; % fluorescence drop versus neutral controls; 350,000 compounds, 0.36% hits; activity (quench increase), % at 7.58 µM; AID 720511;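 active means mean added fluorescence quench of at least 8% versus neutral control, with both replicates also reaching 8%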;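 further: cells transiently co-express mutant CFTR-F508del with the halide-sensitive YFP; corrector assay measuring rescue of mutant channel to the surface after 24 h compound exposure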
Hits are given with their value; . = inactive; / = not tested or not shown; + = active, no number.

SMILES | CAL PDZ FP-1 | miR122 inh | ARNT TACC3 PPI | CAL PDZ FP-2 | PGC1a acetyl inh | F508del corr
COc1cc2[nH]c(=S)nc(NCCc3ccc(C)cc3)c2cc1OC | . | / | . | . | / | .
COc1ccccc1NC(=O)CN1CCCCCC1 | . | . | / | 47 | / | .
C[C@@H]1CN([C@H](C)CO)C(=O)c2cc(C3=CCCCC3)cnc2O[C@H]1CN(C)C(=O)Cc1cccnc1 | / | . | + | / | . | .
CO/N=C\CC(=O)Nc1ccc(Cl)cc1Cl | . | / | . | . | / | 11
COc1cccc(Nc2nc(NCCO)nc(N3CCCC3)n2)c1 | . | / | + | . | / | .
CC(=O)N1c2c(cc(Br)cc2S(=O)(=O)NCc2ccccc2)CC1C (stereo unspecified) | . | 124.6 | . | / | / | .
COc1ccc(Nc2nc(-c3sc(C)nc3C)cs2)cc1 | . | . | . | . | . | 9.1
C=CCNC(=S)NNC(=O)c1ccc(C)c(Cl)c1 | . | . | . | 67.4 | . | .
O=S(=O)(Nc1cccc2cccnc12)c1ccccc1 | . | . | . | . | / | .
C[C@H]1CN([C@@H](C)CO)C(=O)c2cccc(NS(=O)(=O)c3ccccc3)c2O[C@@H]1CN(C)C(=O)NC1CCCCC1 | / | . | . | / | . | .
C[C@@H]1CN([C@@H](C)CO)C(=O)c2cc(NS(=O)(=O)c3ccc(F)cc3)ccc2O[C@@H]1CN(C)Cc1ccccc1 | / | . | . | / | . | .
CCC(=O)n1nc(-c2ccc(OC)cc2)nc1NCc1cccs1 | . | / | . | . | / | .
C[C@@H]1CCCCO[C@@H](CN(C)C(=O)Nc2ccc(F)cc2)[C@H](C)CN([C@H](C)CO)C(=O)c2cc(NC(=O)c3ccncc3)ccc2O1 | / | . | . | / | . | .
CC(C)NC(=O)N(C)C[C@@H]1OCCCC[C@H](C)Oc2ccc(NC(=O)Nc3ccc(C(F)(F)F)cc3)cc2C(=O)N([C@@H](C)CO)C[C@H]1C | / | . | . | / | . | .
CC(=O)N(NC(=O)c1ccccc1Cl)C1CC(=O)N(c2ccc(C)cc2)C1=O (stereo unspecified) | . | / | 47 | . | . | /
O=C(NNC(=O)c1ccccc1[N+](=O)[O-])c1csc(N2CCOCC2)n1 | . | . | . | 49 | . | .
C[C@H](CO)N1C[C@H](C)[C@@H](CN(C)Cc2cncnc2)Oc2cc(/C=C/c3ccccc3)ccc2S1(=O)=O | / | . | . | / | . | .
Nc1nonc1C(=O)NCCNCc1ccccc1OCc1ccccc1F | . | . | . | 74.2 | . | /
C=CCNC(=O)/C(C#N)=C/c1cn(-c2ccccc2)nc1-c1ccc(OC)c([N+](=O)[O-])c1 | . | 147 | . | / | / | /
C[C@@H]1CN([C@H](C)CO)C(=O)Cc2cc(NS(=O)(=O)c3ccccc3)ccc2O[C@@H]1CN(C)CC1CC1 | / | . | . | / | . | .
Cc1ccc(S(=O)(=O)NCC[C@H]2CC[C@@H](NC(=O)c3ccccn3)[C@H](CO)O2)cc1 | / | / | . | / | . | .
CCCCN(CC)CCNC(=O)Cn1cnc2sc(C)c(S(=O)(=O)N3CCC(C)CC3)c2c1=O | . | . | . | 44 | . | .
O=C(Cc1ccncc1)NCC[C@H]1CC[C@@H](NC(=O)C2CC2)[C@H](CO)O1 | / | / | . | / | 62 | .
CCCCCSc1nnc(C)c(=O)[nH]1 | . | . | . | / | 91 | .
CC1CCN(S(=O)(=O)c2ccc(C(=O)Nc3nnc(-c4ccncc4)o3)cc2)CC1 | . | . | / | . | . | .
SMILES | CAL PDZ FP-1 | miR122 inh | ARNT TACC3 PPI | CAL PDZ FP-2 | PGC1a acetyl inh | F508del corr
Cc1ccc(S(=O)(=O)N2CCCCC2)cc1NC(=O)C1CC1 | . | . | . | . | . | .
O=C(Nc1ccccc1)N1C[C@@H]2[C@H](c3ccccc31)[C@@H](CO)N2Cc1ccccc1 | / | . | . | / | . | .
C[C@@H]1CN([C@H](C)CO)C(=O)c2cc(NC(=O)Cc3ccccc3)ccc2O[C@@H]1CN(C)Cc1ccc(C(=O)Nc2ccccc2N)cc1 | / | . | . | / | . | .
O=C(NCCc1ccccc1)c1ccccc1SCC(=O)N1CCCC1 | . | / | . | . | / | .
CCCC#Cc1ccc2c(c1)O[C@@H](CN(C)C(=O)NC(C)C)[C@H](C)CN([C@H](C)CO)S2(=O)=O | / | . | . | / | / | .
C[C@@H]1CCCCO[C@@H](CN(C)S(=O)(=O)c2ccc(Cl)cc2)[C@@H](C)CN([C@@H](C)CO)C(=O)c2cc(NC(=O)Nc3ccccc3)ccc2O1 | / | . | . | / | . | .
Cc1ccc(C(C[N+](=O)[O-])c2c(C)[nH]n(-c3ccccc3)c2=O)cc1 (stereo unspecified) | . | . | 51.4 | / | / | /
C[C@@H]1CN([C@H](C)CO)C(=O)c2cc(NC(=O)CCCCCC(=O)Nc3ccccc3N)ccc2O[C@H]1CN(C)C(=O)NC1CCCCC1 | / | / | / | / | . | .
COc1ccc(S(=O)(=O)N(C(=O)C(C)C)c2ccc3oc(=O)sc3c2)cc1 | . | . | . | . | . | 11.1
O=S(=O)(Nc1ccc2cn[nH]c2c1)c1cc(Br)ccc1Br | . | 180 | . | . | . | .
C[C@H](NC(=O)C[C@@H]1CC[C@H](NC(=O)Cc2ccccn2)[C@@H](CO)O1)c1ccccc1 | / | . | . | / | . | .
Cc1cc(C)c2c(CN3CCC(C)CC3)cc(=O)oc2c1 | . | . | . | 80 | / | .
CC1(C)SC2C(C(=O)O)N=C(Cc3ccccc3)N2C1C(=O)O (stereo unspecified) | . | . | 70.6 | . | . | .
O=C1C=CC(=O)c2c(O)c(N3CCN(CCO)CC3)c(Cl)c(O)c21 | . | . | 31.1 | . | 50.5 | .
CCOC(=O)C(C)Sc1nc(-c2ccccn2)ncc1OC (stereo unspecified) | . | / | 60 | . | . | /
CCc1ccc(/C=C(\Cl)c2nc3cc(Cl)ccc3c(=O)[nH]2)cc1 | . | / | . | 53.5 | / | /
O=S(Cc1ccccc1)CC(O)(c1ccc(Cl)cc1)c1ccc(Cl)cc1 (stereo unspecified) | . | 138.6 | . | . | / | /
OC[C@@H]1[C@@H](c2ccccc2)C2(CN(Cc3ccccc3F)C2)N1Cc1ccccc1F | / | / | / | / | . | 10.4
Cc1cccc2c1-c1sc(C(=O)Nc3ccccc3N3CCN(C)CC3)cc1CO2 | . | / | 45 | . | . | .
CCN(CC(=O)Nc1c(F)cccc1F)C(=O)CCCc1c[nH]c2ccccc12 | . | . | . | . | . | .
O=C(COc1ccc(F)cc1)Nc1nc2c(s1)CCCC2 | . | . | . | . | . | .
Cc1cccc(Oc2nccc(C(F)(F)F)c2C(=O)Nc2ccc(F)cc2F)c1 | . | / | . | . | 84.9 | .
CC1=C/C(=C\C=C(C#N)C#N)N(C)c2ccccc21 | . | . | . | / | . | 10.2
COc1ccc(CC(=O)O/N=C(\N)Cc2ccc(OC)cc2)cc1 | . | . | . | . | . | /
CCn1cc(C2=NC(C(C)C)CO2)c2ccccc21 (stereo unspecified) | . | . | . | . | . | .
CCOC(=O)c1ccc2nc(NC(=O)C(C)C)sc2c1 | . | . | . | . | . | .
COc1ccc(C(=O)NNC(=S)NC(=O)c2cccc([N+](=O)[O-])c2)cc1 | . | . | . | . | . | .

Source: PubChem BioAssay (Broad Institute)
